Results: ChEMBL document CHEMBL1127795, “Small-molecule immunostimulants. Synthesis and activity of 7,8-disubstituted guanosines and structurally related compounds” (1994)
Several values for one entry are separate records, joined by “and”; a condition that tells them apart may be missing. Equal entries are not always repeated.

Tests used:
Mus musculus [1] = species: Mus musculus; assay: Effective dose for its ability to act as B-cell mitogens (mitogenicity); Neg indicates a response lower than vehicle control; type: functional
Summary of the method: (§1)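 CBA/CaJ mouse spleen cells (1 × 10⁵/0.2 mL) exposed to graded compound concentrations, dissolved in water or DMSO and diluted in medium, for 24 h. [³H]thymidine then added for a further 24 h; incorporation by scintillation counting. ED50 and maximal response expressed relative to a concurrently run standard (loxoribine in most cases).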

Mus musculus [2] = species: Mus musculus; assay: Percent of maximum response was tested for its ability to act as B-cell mitogens (mitogenicity); type: functional; summary of the method: as §1
Mus musculus [3] = species: Mus musculus; assay: Percent of maximum response was tested to augment the antibody response of B cells to sheep red blood cell challenge; type: functional
Summary of the method: (§2)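 CBA/CaJ spleen cells depleted of T cells with anti-T cell monoclonal antibody (1:1000, 30 min, 4 °C) then complement (37 °C, 45 min). Cultured ± 0.1% SRBC antigen in serum-containing medium with compound from zero to 10⁻³ M for 4 d. Plaque-forming cells counted in agarose with guinea pig complement. ED50 and maximal response relative to a concurrent standard.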

Mus musculus [4] = species: Mus musculus; assay: Augment antibody response of B cells to sheep red blood cell (SRBC) challenge (adjuvanticity); type: functional; conditions: read-out: ED50 (the source's name); summary of the method: as §2
Mus musculus [5] = species: Mus musculus; assay: Tested to augment the antibody response of B cells to sheep red blood cell (SRBC) challenge (adjuvanticity); Neg indicates a response lower than vehicle control; type: functional, cell-based; summary of the method: as §2
YAC-1 [6] = assay: Percent of maximum response was tested for its ability to stimulate the natural killer response in murine in vitro cell assays; type: functional, Mus musculus
YAC-1 [7] = assay: Stimulation of natural killer (NK) response in Yac-1 cell line (mouse, lymphoma); Neg indicates a response lower than vehicle control; type: functional, cell-based
Mus musculus [8] = species: Mus musculus; assay: Ability to act as B-cell mitogens; type: functional; conditions: read-out: ED50 (the source's name); summary of the method: as §1
Mus musculus [9] = assay: In vivo natural killer cell response in splenocytes of mice injected with 2 mg intravenous dose % lysis of YAC-1 cells at effector: target ratio of 100:1; type: functional
Summary of the method: (§3)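 Mice dosed intravenously with 2 mg compound, with saline as the vehicle control. Spleens were removed 48 h later. Splenocytes were tested against 5 × 10⁴ ⁵¹Cr-labelled YAC-1 target cells in a 4-h ⁵¹Cr-release assay at four effector:target ratios. Results are mean % lysis ± one standard deviation, N = 3–5 mice per group.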

Mus musculus [10] = assay: In vivo natural killer cell response in splenocytes of mice injected with 2 mg intravenous dose % lysis of YAC-1 cells at effector: target ratio of 200:1; type: functional; summary of the method: as §3
Mus musculus [11] = assay: In vivo natural killer cell response in splenocytes of mice injected with 2 mg intravenous dose % lysis of YAC-1 cells at effector: target ratio of 25:1; type: functional; summary of the method: as §3
Mus musculus [12] = assay: In vivo natural killer cell response in splenocytes of mice injected with 2 mg intravenous dose % lysis of YAC-1 cells at effector: target ratio of 50:1; type: functional; summary of the method: as §3
Mus musculus [13] = assay: In vivo natural killer cell response in splenocytes of mice injected with 2 mg parenteral dose % lysis of YAC-1 cells at effector: target ratio of 50:1; type: functional
Summary of the method: (§4)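 Each mouse received 2 mg compound, and spleens were taken at 48 h. Splenocyte NK activity was measured as specific lysis of 5 × 10⁴ ⁵¹Cr-labelled YAC-1 cells over 4 h at four effector:target ratios. Results are mean % lysis ± one standard deviation, N = 3–5 mice per group.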

Mus musculus [14] = assay: In vivo natural killer cell response in splenocytes of mice injected with 2 mg parenteral dose % lysis of YAC-1 cells at effector: target ratio of 100:1; type: functional; summary of the method: as §4
Mus musculus [15] = assay: In vivo natural killer cell response in splenocytes of mice injected with 2 mg parenteral dose % lysis of YAC-1 cells at effector: target ratio of 200:1; type: functional; summary of the method: as §4
YAC-1 [16] = assay: Stimulation of natural killer (NK) response in Yac-1 cell line (mouse, lymphoma); type: functional; conditions: read-out: ED50 (the source's name)
Mus musculus [17] = species: Mus musculus; assay: Effective dose was tested for its ability to act as B-cell mitogens (mitogenicity); type: functional; conditions: read-out: ED50 (the source's name); summary of the method: as §1
Mus musculus [18] = assay: In vivo natural killer cell response in splenocytes of mice injected with 2 mg subcutaneous dose. % lysis of YAC-1 cells at effector: target ratio of 100:1; type: functional
Summary of the method: (§5)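 Mice dosed subcutaneously with 2 mg compound, with sesame oil as the vehicle control. Splenocytes were harvested 48 h after dosing and assayed in a 4-h ⁵¹Cr-release test against 5 × 10⁴ labelled YAC-1 cells at four effector:target ratios. Results are mean % lysis ± one standard deviation, 3–5 mice per group.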

Mus musculus [19] = assay: In vivo natural killer cell response in splenocytes of mice injected with 2 mg subcutaneous dose. % lysis of YAC-1 cells at effector: target ratio of 200:1; type: functional; summary of the method: as §5
Mus musculus [20] = assay: In vivo natural killer cell response in splenocytes of mice injected with 2 mg subcutaneous dose. % lysis of YAC-1 cells at effector: target ratio of 50:1; type: functional; summary of the method: as §5
Mus musculus [21] = assay: In vivo natural killer cell response in splenocytes of mice injected with 2 mg intravenous dose. % lysis of YAC-1 cells at effector: target ratio of 100:1; type: functional; summary of the method: as §3
Mus musculus [22] = assay: In vivo natural killer cell response in splenocytes of mice injected with 2 mg intravenous dose. % lysis of YAC-1 cells at effector: target ratio of 200:1; type: functional; summary of the method: as §3
Mus musculus [23] = assay: In vivo natural killer cell response in splenocytes of mice injected with 2 mg parenteral dose. % lysis of YAC-1 cells at effector: target ratio of 100:1; type: functional; summary of the method: as §4
Mus musculus [24] = assay: In vivo natural killer cell response in splenocytes of mice injected with 2 mg parenteral dose. % lysis of YAC-1 cells at effector: target ratio of 25:1; type: functional; summary of the method: as §4
Mus musculus [25] = assay: In vivo natural killer cell response in splenocytes of mice injected with 2 mg parenteral dose. % lysis of YAC-1 cells at effector: target ratio of 50:1; type: functional; summary of the method: as §4
Mus musculus [26] = assay: In vivo natural killer cell response in splenocytes of mice injected with 2 mg subcutaneous dose. % lysis of YAC-1 cells at effector: target ratio of 25:1; type: functional; summary of the method: as §5
Mus musculus [27] = assay: In vivo natural killer cell response in splenocytes of mice injected with 2 mg intravenous dose. % lysis of YAC-1 cells at effector: target ratio of 50:1; type: functional; summary of the method: as §3

Compound | ED50 (Mus musculus [1]) | Max response (Mus musculus [2]) [%] | Max response (Mus musculus [3]) [%] | EC50 (Mus musculus [4]) [µM] | ED50 (Mus musculus [5]) | Max response (YAC-1 [6]) [%] | ED50 (YAC-1 [7]) | also measured
Nc1nc(O)c2c(n1)n(C1OC(CO)[C@@H](O)[C@H]1O)c(=O)n2CC(=O)c1ccc(Cl)cc1 (some centres not stated) | Negative | 0 | 23 | 1620 |  |  |  | 
CCCn1c(=O)n(C2CCC(CO)O2)c2nc(NC(=O)C(C)(C)C)nc(O)c21 (configuration not stated) | Negative | 4 | 19 |  | Negative | 0 | Negative | 
C=CCN1C(=C(C(=O)OCC)C(=O)OCC)N([C@H]2OC(CO)[C@H]3OC(C)(C)O[C@H]32)c2nc(N)nc(O)c21 (some centres not stated) |  |  | 0 |  | Negative |  |  | 
CCCn1c(=O)n(C2CCC(COC(C)=O)O2)c2nc(NC(C)=O)nc(O)c21 (configuration not stated) |  | 11 | 100 | 154 |  | 0 | Negative | EC50 (Mus musculus [8]): 80 µM
C=CCn1c(=O)n([C@@H](CO)OC(CO)CO)c2nc(N)nc(O)c21 |  | 6 | 0 |  | Negative |  |  | EC50 (Mus musculus [8]): 37 µM
CC1OC(n2c(=O)n(C)c3c(O)nc(N)nc32)[C@H](O)[C@@H]1O (some centres not stated) |  |  | 0 |  | Negative |  |  | 
C=CCn1c(=O)n(C2C=CC(CO)O2)c2nc(N)nc(O)c21 (configuration not stated) |  | 84 | 45 | 6 |  | 89 |  | Ratio (Mus musculus [9]): 36.4; Ratio (Mus musculus [10]): 47.4; Ratio (Mus musculus [11]): 16.1; Ratio (Mus musculus [12]): 25.7; Ratio (Mus musculus [13]): 25.2; Ratio (Mus musculus [14]): 33.2 and 15.7; Ratio (Mus musculus [15]): 50.8; EC50 (Mus musculus [8]): 30 µM; EC50 (YAC-1 [16]): 11 µM
CCCCCCCCCCn1c(=O)n(C2OC(CO)[C@@H](O)[C@H]2O)c2nc(N)nc(O)c21 (some centres not stated) | Negative | 0 | 0 |  | Negative |  |  | 
Nc1nc(O)c2nc(S)n(COCCO)c2n1 |  |  | 0 |  | Negative | 26 |  | EC50 (YAC-1 [16]): 3 µM
C=CCn1c(=O)n(CCc2ccc(OC)c(OC)c2)c2nc(N)nc(O)c21 |  |  | 0 |  | Negative |  |  | 
C=CCn1c(=S)n(C2OC(COC(=O)c3ccccc3)[C@H]3OC(C)(C)O[C@@H]23)c2nc(N)nc(O)c21 (some centres not stated) | Negative | 0 | 77 | 47 |  |  |  | 
C=CCn1c(=O)n([C@@H]2O[C@H](CO)[C@H]3OC(C)(CCC(=O)NC)O[C@H]32)c2nc(N)nc(O)c21 (some centres not stated) | Negative | 0 | 9 |  | Negative | 0 | Negative | 
Cn1c(=O)n2c3c1c(=O)nc(N)n3CC1OC2[C@H](O)C1O (single isomer, unassigned) | Negative | 0 | 9 |  | Negative | 6 | Negative | 
C=CCn1c(=S)n(C2OC(CO)[C@@H](O)C(O)[C@H]2O)c2nc(N)nc(O)c21 (some centres not stated) |  |  | 5 | 1 |  | 3 | Negative | 
Nc1nc(O)c2nc(S)n([C@H]3O[C@H](CO)[C@@H](O)[C@H]3O)c2n1 | Negative | 6 | 8 |  | Negative | 0 | Negative | 
C=CCn1c(=O)n(C2C[C@H](O)C(CO)O2)c2nc(N)nc(O)c21 (some centres not stated) |  | 131 | 99 | 30 |  | 75 |  | EC50 (Mus musculus [17]): 134 µM; EC50 (YAC-1 [16]): 100 µM
Cc1nc2nc3c(c(O)n2n1)n(CCN1CCCCC1)c(=O)n3C1OC(CO)[C@@H](O)[C@H]1O (some centres not stated) | Negative | 0.1 | 1 |  | Negative | 0 | Negative | 
Nc1nc(O)c2c(n1)n(C1OC(CO)[C@@H](O)[C@H]1O)c(=O)n2Cc1ccc([N+](=O)[O-])cc1 (some centres not stated) |  | 16 | 147 | 40 |  | 50 |  | Ratio (Mus musculus [18]): 20.7; Ratio (Mus musculus [19]): 27.4 and 9.9; Ratio (Mus musculus [20]): 15.8; EC50 (Mus musculus [8]): 50 µM; EC50 (YAC-1 [16]): 48 µM
Nc1nc(O)c2c(n1)n(C1OC(CO)[C@@H](O)[C@H]1O)c(=O)n2Cc1ccc(Cl)c(Cl)c1 (some centres not stated) | Negative | 0 | 55 |  | Negative | 15 |  | EC50 (YAC-1 [16]): 110 µM
Nc1nc(O)c2nc3n(c2n1)COCCO3 |  |  | 0 |  | Negative | 6 | Negative | 
C=CCn1c(=O)n([C@H]2CO[C@@H](CO)C2)c2nc(N)nc(O)c21 |  | 16 | 10 | 83 |  | 0 | Negative | EC50 (Mus musculus [8]): 272 µM
C=CCn1c(=O)n(CCCCO)c2nc(N)nc(O)c21 |  | 16 | 12 |  | Negative |  |  | EC50 (Mus musculus [8]): 52 µM
C=CCn1c(=O)n(C2CCC(CO)C2)c2nc(N)nc(O)c21 (configuration not stated) | Negative | 0 | 26 | 226 |  |  |  | 
Nc1nc(O)c2c(n1)n(C1OC(CO)[C@@H](O)[C@H]1O)c(=O)n2CCN1CCCCC1 (some centres not stated) | Negative | 0 | 0 |  | Negative |  |  | 
CCCn1c(=O)n(C2OC(COP(=O)([O-])[O-])[C@@H](O)[C@H]2O)c2nc(N)nc(O)c21.[Li+].[Li+] (some centres not stated) |  | 57 | 76 | 15 |  | 15 | Negative | EC50 (Mus musculus [8]): 82 µM
C=CCn1c(=O)n([C@@H]2O[C@H](CO)[C@@H](O)[C@H]2O)c2nc(N)[nH]c(=O)c21 [LOXORIBINE] |  | 100 | 100 | 3 |  | 100 |  | Ratio (Mus musculus [11]): 22.8; Ratio (Mus musculus [21]): 48.9; Ratio (Mus musculus [22]): 52.2; Ratio (Mus musculus [23]): 18.9; Ratio (Mus musculus [24]): 7.7; Ratio (Mus musculus [25]): 11.8; Ratio (Mus musculus [18]): 19.5; Ratio (Mus musculus [19]): 27.6; Ratio (Mus musculus [26]): 9.3; Ratio (Mus musculus [20]): 12.7; Ratio (Mus musculus [27]): 38.6; Ratio (Mus musculus [15]): 29.6; EC50 (Mus musculus [8]): 10 µM; EC50 (YAC-1 [16]): 13 µM
C=CCn1c(=O)n([C@@H]2O[C@H](CO)[C@H]3OC(C)(CCC(=O)OCC)O[C@H]32)c2nc(N)nc(O)c21 (some centres not stated) | Negative | 0 | 44 | 139 |  | 19 |  | EC50 (YAC-1 [16]): 150 µM
